The results in this text go back to ChEMBL document CHEMBL3046176, “Synthesis, crystal structure, and biological activities of 2-cyanoacrylates containing furan or tetrahydrofuran moieties” (2007).

Format in all cases: functional
One experiment concerns Cladosporium cucumerinum. Kind of experiment: Antifungal activity against Cladosporium cucumerinum assessed as inhibition of mycelium growth at 50 mg/L at 26 degC measured after 72 hr. The essentials: (§1)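 Mycelium growth assay on agar. 1 mL test solution (50 mg/L) was poured into a 9 cm plate with 9 mL agar medium. Controls used sterile water in its place. A 4 mm plug from the margin of an actively growing colony was placed in the centre and incubated at 26 °C. Hyphal diameter was measured over 72 h, in triplicate. Inhibition % = (control diameter − treated diameter)/control diameter.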

Another experiment deals with Mycosphaerella arachidis. Briefly: Antifungal activity against Mycosphaerella arachidis assessed as inhibition of mycelium growth at 50 mg/L at 26 degC measured after 72 hr. The method in brief: as §1
The subject of experiment [1] is Botryosphaeria berengeriana. Kind of experiment: Antifungal activity against Botryosphaeria berengeriana assessed as inhibition of mycelium growth at 50 mg/L at 26 degC measured after 72 hr. The essentials: as §1
The subject of the next experiment is Alternaria solani. Kind of experiment: Antifungal activity against Alternaria solani assessed as inhibition of mycelium growth at 50 mg/L at 26 degC measured after 72 hr. The essentials: as §1
For another experiment, the system named is Fusarium graminearum. Kind of experiment: Antifungal activity against Fusarium graminearum assessed as inhibition of mycelium growth at 50 mg/L at 26 degC measured after 72 hr. The method in brief:
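Mycelium growth test on agar plates: 1 mL test solution (50 mg/L) mixed with 9 mL agar medium; sterile water in place of test solution for controls. 4 mm inocula cut from margins of actively growing colonies, placed at plate centre, incubated at 26 °C; mycelium diameter measured over 72 h. Inhibition % from mean hyphal diameter against control. Triplicate.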

A further experiment concerns Cucumis sativus. Briefly: Plant growth regulatory activity in Cucumis sativus (cucumber) seed assessed as number of root at 10 mg/L at 26 degC measured after 5 days. The essentials:
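Cucumber seeds were incubated at 26 °C in the dark for 72 h, then 10 cotyledons were excised and treated. Incubation continued at 26 °C in the dark for 5 days. Roots were counted, with water-only controls, in triplicate.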

Experiment [2] has as its system Digitaria sanguinalis. Briefly: Herbicidal activity against hairy crabgrass Digitaria sanguinalis (hairy crabgrass) assessed as herbicidal damage at 1.5 kg/ha measured after preemergence treatment. The following applies: pre-emergence. The method in brief:
(§2)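 Seeds were sown in 6 cm boxes of artificial mixed soil, covered with plastic film until emergence, and grown in a greenhouse. Sprays were applied right after sowing (preemergence) or after the first true leaf expanded (postemergence). Controls received the same amount of water/DMF/Tween 20. Above-ground fresh weight was taken 10 days after treatment, in triplicate, as % damage versus control.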

Experiment [3] deals with Medicago sativa. Briefly: Herbicidal activity against Medicago sativa (alfalfa) assessed as herbicidal damage at 1.5 kg/ha measured after preemergence treatment. The note with it: pre-emergence. The essentials: as §2
Experiment [4] deals with Amaranthus retroflexus. Kind of experiment: Herbicidal activity against Amaranthus retroflexus assessed as herbicidal damage at 1.5 kg/ha measured after preemergence treatment. The following applies: pre-emergence. The method in brief: as §2
Experiment [5] relates to Brassica napus. Kind of experiment: Herbicidal activity against rape Brassica napus (oilseed rape) assessed as herbicidal damage at 1.5 kg/ha measured after preemergence treatment. The following applies: pre-emergence. The essentials:
as §2

Experiment [6] has as its system Digitaria sanguinalis. Briefly: Herbicidal activity against hairy crabgrass Digitaria sanguinalis (hairy crabgrass) assessed as herbicidal damage at 1.5 kg/ha measured after postemergence treatment. The following applies: post-emergence. The method in brief: as §2
In experiment [7] the test system is Medicago sativa. Briefly: Herbicidal activity against Medicago sativa (alfalfa) assessed as herbicidal damage at 1.5 kg/ha measured after postemergence treatment. The note with it: post-emergence. The essentials:
as §2

Experiment [8] concerns Amaranthus retroflexus. Briefly: Herbicidal activity against Amaranthus retroflexus assessed as herbicidal damage at 1.5 kg/ha measured after postemergence treatment. The following applies: post-emergence. The essentials: as §2
For experiment [9], the system named is Brassica napus. Briefly: Herbicidal activity against rape Brassica napus (oilseed rape) assessed as herbicidal damage at 1.5 kg/ha measured after postemergence treatment. The note with it: post-emergence. The essentials:
as §2

A further experiment has as its system Tobacco mosaic virus. Briefly: Antiviral activity against Tobacco mosaic virus (TMV) inoculated in fresh tobacco leaf at 100 mg/L by half-leaf method. The essentials:
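Half-leaf method on tobacco leaves at the 5-6 growth stage. Leaves were inoculated with TMV by juice-leaf rubbing at 5.88 × 10-2 µg/mL and cut along the main vein. One half was immersed in test solution and the other in double distilled water for 20 min, then cultured at 25 °C for 72 h, in triplicate. Inhibition = 100(CK − A)/CK, from average lesion counts.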

Structures are written as SMILES.

In the case of `CCOCCOC(=O)/C(C#N)=C(\NCc1ccoc1)C(C)C`, the inhibition at 50 µg/mL in the experiment on Cladosporium cucumerinum worked out at 13.2%; in the experiment on Mycosphaerella arachidis, 30.4%; in experiment [1] it was 22.7%; in the experiment with Alternaria solani it was 25%; in the experiment on Fusarium graminearum, 0%. Moreover, the Activity with Cucumis sativus is given as 11.4%. The inhibition at 1500 g/ha with Digitaria sanguinalis [2] is 33.6%; in the experiment with Medicago sativa [3], 10.5%; in the experiment with Amaranthus retroflexus [4] it was 22.1%; with Brassica napus [5], 0%; in the experiment with Digitaria sanguinalis [6] it was 0%; in the experiment on Medicago sativa [7] it was 13.2%. Besides, the inhibition at 1500 g/ha is 27.4% with Amaranthus retroflexus [8] and 51.9% in the experiment on Brassica napus [9].
On to `CCOCCOC(=O)/C(C#N)=C(/NCc1ccoc1)SC`, for which the results for the Activity in the experiment with Tobacco mosaic virus and in the experiment on Cucumis sativus were 8% and 14.4%, respectively. In addition, the inhibition at 50 µg/mL with Cladosporium cucumerinum came to 13.2%; with Mycosphaerella arachidis, 12.5%; in experiment [1], 9.1%; in the experiment with Alternaria solani, 3.6%; in the experiment with Fusarium graminearum it was 36.7%. Moreover, the inhibition at 1500 g/ha was 0% in the experiment with Digitaria sanguinalis [2]; 16.5% with Medicago sativa [3]; 8.4% in the experiment with Amaranthus retroflexus [4]; 0% with Brassica napus [5]; 5.1% with Digitaria sanguinalis [6]; 31.1% in the experiment with Medicago sativa [7]. The inhibition at 1500 g/ha turned out to be 28.8% in the experiment on Amaranthus retroflexus [8] and 30.8% in the experiment on Brassica napus [9].
For the molecule `CCOCCOC(=O)/C(C#N)=C(/C)NCc1ccoc1`, the inhibition at 50 µg/mL was found to be 36.8% in the experiment on Cladosporium cucumerinum; 44.6% in the experiment with Mycosphaerella arachidis; 13.6% in experiment [1]; 0% with Alternaria solani; 33.3% with Fusarium graminearum. Further, the Activity in the experiment on Cucumis sativus is listed as -18.6%. Further, the inhibition at 1500 g/ha in the experiment with Digitaria sanguinalis [2] came out at 22.8%; in the experiment with Medicago sativa [3], 6.8%; in the experiment with Amaranthus retroflexus [4], 21.1%; with Brassica napus [5], 0%; in the experiment on Digitaria sanguinalis [6] it was 0%; with Medicago sativa [7], 20.4%. Also, the inhibition at 1500 g/ha with Amaranthus retroflexus [8] came to 37.1%; with Brassica napus [9] it was 49.8%.
On to `CCOCCOC(=O)/C(C#N)=C(/CC)NCC1CCCO1` (stereo unspecified), for which the Activity stood at 13.2% in the experiment on Tobacco mosaic virus and 2.4% in the experiment with Cucumis sativus. The inhibition at 50 µg/mL came to 15.8% with Cladosporium cucumerinum; 37.5% in the experiment on Mycosphaerella arachidis; 22.7% in [1]; 10.7% in the experiment on Alternaria solani; 20% in the experiment on Fusarium graminearum. Further, the inhibition at 1500 g/ha in the experiment on Digitaria sanguinalis [2] turned out to be 0%; in the experiment on Medicago sativa [3] it was 3%; in the experiment on Amaranthus retroflexus [4], 8.4%; in the experiment with Brassica napus [5] it was 7.4%; with Digitaria sanguinalis [6], 0%; with Medicago sativa [7], 22.2%. Further, the inhibition at 1500 g/ha in the experiment on Amaranthus retroflexus [8] turned out to be 46.1%; in the experiment with Brassica napus [9] it was 63.7%.
With `CCOCCOC(=O)/C(C#N)=C(/NCc1ccco1)SC`, the inhibition at 50 µg/mL with Cladosporium cucumerinum stood at 15.8%; in the experiment with Mycosphaerella arachidis it was 16.1%; in experiment [1] it was 22.7%; with Alternaria solani, 25%; in the experiment with Fusarium graminearum, 36.7%. Also, the Activity in the experiment on Cucumis sativus was determined as 14.4%. The inhibition at 1500 g/ha turned out to be 37.8% in the experiment on Digitaria sanguinalis [2]; 0% with Medicago sativa [3]; 10.5% with Amaranthus retroflexus [4]; 20.7% with Brassica napus [5]; 13.1% in the experiment on Digitaria sanguinalis [6]; 18.6% in the experiment with Medicago sativa [7]. Moreover, the inhibition at 1500 g/ha with Amaranthus retroflexus [8] turned out to be 30.2%; in the experiment with Brassica napus [9] it was 22.9%.
On to `CCC/C(NCc1ccco1)=C(\C#N)C(=O)OCCOCC`, for which the inhibition at 50 µg/mL turned out to be 13.2% in the experiment on Cladosporium cucumerinum; 3.6% in the experiment with Mycosphaerella arachidis; 9.1% in experiment [1]; 10.7% in the experiment on Alternaria solani; 30% in the experiment with Fusarium graminearum. Besides, in the experiment with Cucumis sativus, the Activity is 14.4%. Further, the inhibition at 1500 g/ha with Digitaria sanguinalis [2] came out at 22.8%; in the experiment on Medicago sativa [3], 0%; in the experiment on Amaranthus retroflexus [4] it was 0%; in the experiment with Brassica napus [5] it was 30.7%; with Digitaria sanguinalis [6], 1%; with Medicago sativa [7], 12.6%. Further, the inhibition at 1500 g/ha in the experiment on Amaranthus retroflexus [8] is 31.6%; in the experiment with Brassica napus [9], 22.9%.
In the case of `CCOCCOC(=O)/C(C#N)=C(/NCC1CCOC1)SC` (stereo unspecified), the inhibition at 50 µg/mL in the experiment on Cladosporium cucumerinum was determined as 21.1%; in the experiment on Mycosphaerella arachidis, 25%; in [1], 27.3%; with Alternaria solani, 21.4%; in the experiment on Fusarium graminearum, 0%. In the experiment on Cucumis sativus, the Activity is listed as -9.6%. For the same molecule, the inhibition at 1500 g/ha in the experiment with Digitaria sanguinalis [2] was 5.7%; in the experiment with Medicago sativa [3], 0%; in the experiment on Amaranthus retroflexus [4], 22.1%; in the experiment on Brassica napus [5], 0%; with Digitaria sanguinalis [6], 0%; in the experiment with Medicago sativa [7], 4.2%. The values for the inhibition at 1500 g/ha in the experiment with Amaranthus retroflexus [8] and with Brassica napus [9] were 43.3% and 50.5%, respectively.
As for `CCOCCOC(=O)/C(C#N)=C(/NCC1CCCO1)SC` (stereo unspecified), the inhibition at 50 µg/mL with Cladosporium cucumerinum was found to be 34.2%; with Mycosphaerella arachidis it was 17.9%; in experiment [1] it was 4.5%; with Alternaria solani, 0%; in the experiment with Fusarium graminearum, 40%. In addition, in the experiment with Cucumis sativus, the Activity is -0.6%. Also, the inhibition at 1500 g/ha turned out to be 35.7% in the experiment with Digitaria sanguinalis [2]; 21.8% in the experiment on Medicago sativa [3]; 9.5% with Amaranthus retroflexus [4]; 0% in the experiment with Brassica napus [5]; 0% with Digitaria sanguinalis [6]; 23.4% in the experiment on Medicago sativa [7]. For the same molecule, the inhibition at 1500 g/ha was found to be 37.8% with Amaranthus retroflexus [8] and 47.5% in the experiment on Brassica napus [9].
`CCOCCOC(=O)/C(C#N)=C(/CC)NCc1ccoc1`: the inhibition at 50 µg/mL in the experiment on Cladosporium cucumerinum came out at 26.3%; with Mycosphaerella arachidis it was 35.7%; in [1], 4.5%; in the experiment on Alternaria solani, 10.7%; in the experiment on Fusarium graminearum it was 33.3%. Moreover, the Activity with Cucumis sativus is listed as 23.4%. Further, the inhibition at 1500 g/ha was determined as 0% with Digitaria sanguinalis [2]; 2.3% in the experiment on Medicago sativa [3]; 11.6% in the experiment on Amaranthus retroflexus [4]; 0% in the experiment with Brassica napus [5]; 0% in the experiment on Digitaria sanguinalis [6]; 0% in the experiment on Medicago sativa [7]. The figures for the inhibition at 1500 g/ha in the experiment with Amaranthus retroflexus [8] and in the experiment with Brassica napus [9] were 23.3% and 33.8%, respectively.
With `CCOCCOC(=O)/C(C#N)=C(/C)NCC1CCOC1` (stereo unspecified), the inhibition at 50 µg/mL was 18.4% with Cladosporium cucumerinum; 12.5% in the experiment with Mycosphaerella arachidis; 27.3% in [1]; 35.7% in the experiment on Alternaria solani; 0% in the experiment on Fusarium graminearum. The Activity in the experiment on Cucumis sativus is given as -6.6%. The inhibition at 1500 g/ha in the experiment with Digitaria sanguinalis [2] stood at 31.4%; in the experiment on Medicago sativa [3], 7.5%; with Amaranthus retroflexus [4], 12.6%; in the experiment on Brassica napus [5] it was 0%; in the experiment on Digitaria sanguinalis [6], 0%; in the experiment on Medicago sativa [7], 5.4%. In addition, the inhibition at 1500 g/ha in the experiment on Amaranthus retroflexus [8] amounted to 29.5%; in the experiment on Brassica napus [9] it was 52.3%.
On to `CCOCCOC(=O)/C(C#N)=C(/C)NCc1ccco1`, for which the inhibition at 50 µg/mL came out at 21.1% in the experiment on Cladosporium cucumerinum; 44.6% with Mycosphaerella arachidis; 22.7% in experiment [1]; 0% in the experiment on Alternaria solani; 46.7% with Fusarium graminearum. The Activity with Cucumis sativus is -0.6%. Besides, the inhibition at 1500 g/ha with Digitaria sanguinalis [2] was 42.1%; with Medicago sativa [3], 12%; in the experiment with Amaranthus retroflexus [4], 3.2%; in the experiment with Brassica napus [5], 8.5%; in the experiment with Digitaria sanguinalis [6], 17.2%; in the experiment with Medicago sativa [7] it was 5.4%. In addition, the inhibition at 1500 g/ha with Amaranthus retroflexus [8] is 32.3%; in the experiment with Brassica napus [9], 20.1%.
